Paper PMC3003407 (The Journal of Biological Chemistry, 2010)
Values belong to the substance of their own block, whether it stands above or below them.

Columns and labels:
[1] = target: human plasma fibronectin (human); assay: ELISA
FN = FN (Homo sapiens, UniProt P02751); assay: Competition of 0.3 nM b-FUD binding to adsorbed FN; conditions: 1000 nM competitor
Procedure, shortened: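 Wells coated overnight at 4 °C with 10 μg/ml (40 nM) FN, then blocked with 5% BSA in TBST. 0.3 nM biotinylated FUD was added together with competitor in TBST plus 0.1% BSA for 2 h. Detection used alkaline phosphatase–streptavidin (1:20,000, 1 h), 4-nitrophenyl phosphate (1 mg/ml, TBS pH 9.0) and A405. Triplicates, background-subtracted, expressed relative to b-FUD alone.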

[2] = target: recombinant human N-terminal 70-kDa fibrin- and gelatin-binding fragment of fibronectin (N-9FNI, residues 32-608) (human) (UniProt P02751); assay: ITC

Substance: FUD i29/30 (single alanine inserted between Ile-29 and Asp-30) (domain or fragment)
percent competition at 10 μM [1]: 20%

competition with b-FUD for binding to FN (FN): minor degree
Substance: N-^5FNI: Recombinant FN fibrin-binding fragment, residues 32–290

Substance: functional upstream domain (FUD) of Streptococcus pyogenes F1 adhesin, recombinant, 56 residues with tails (domain or fragment)
Kd [2]: 5.2 nM
